The results in this text go back to ChEMBL document CHEMBL1124629, “Syntheses and biological activities of 13-substituted avermectin aglycons” (J Med Chem, 1989).

Assay [1] relates to Trichostrongylus colubriformis. Nature of the assay: Antiparasitic activity against sheep parasite Trichostrongylus colubriformis. Particulars: in gerbil.
Assay [2] in a line: Binding radioligand. Details: species or system Caenorhabditis elegans. In a few lines:
(§1)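 Competitive binding with [22,23-3H2]ivermectin as radioligand, displaced from an avermectin receptor preparation derived from the free-living nematode Caenorhabditis elegans.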

Assay [3] deals with Spodoptera eridania. Nature of the assay: Antiparasitic activity against southern army worm Spodoptera eridania. Format: functional. The essentials: (§2)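 Neonate southern armyworm (Spodoptera eridania) larvae placed on bean leaves treated with test compound.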
Assay [4] deals with Tetranychus urticae. Put plainly: Antiparasitic activity against two-spotted spider mite Tetranychus urticae on bean plants. It is filed as functional. The essentials: (§3)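 Two-spotted spider mite (Tetranychus urticae) infesting bean plants treated with test compound.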
Assay [5] can be described thus: Displacement of ivermectin from avermectin receptor of Caenorhabditis elegans. In a few lines:
as §1

In assay [6] the test system is Tetranychus urticae. Put plainly: Antiparasitic activity against Tetranychus urticae. It is filed as functional. In a few lines:
as §3

For assay [7], the system named is Trichostrongylus colubriformis. Put plainly: Antiparasitic activity against Trichostrongylus colubriformis. It is filed as functional. In a few lines:
(§4)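 Sheep nematode Trichostrongylus colubriformis tested in vivo in a gerbil infection model.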

The test system of assay [8] is Spodoptera eridania. Put plainly: Antiparasitic activity against Southern army worm. It is filed as functional. In a few lines:
as §2

The test system of assay [9] is Trichostrongylus colubriformis. Put plainly: Antiparasitic activity against sheep parasite Trichostrongylus colubriformis. It is filed as functional. The essentials: as §4

A word on the Ki: it is a measure of affinity in units of concentration, obtained from inhibition or displacement. Higher therefore signals a looser hold on the target. As for `CC[C@H](C)[C@H]1O[C@]2(CC[C@@H]1C)C[C@@H]1C[C@@H](C/C=C(C)/C(=N\OC)[C@@H](C)/C=C/C=C3\CO[C@@H]4[C@H](O)C(C)=C[C@@H](C(=O)O1)[C@]34O)O2`, the ED90 in assay [1] is less than 0.1 mg/kg; in the assay with Spodoptera eridania [3], 0.5 p.p.m; with Tetranychus urticae [4], 0.05 p.p.m. In assay [2], this compound came in with a Ki of 0.3 nM.

For `CC[C@H](C)[C@H]1O[C@]2(CC[C@@H]1C)C[C@@H]1C[C@@H](C/C=C(\C)[C@H](I)[C@@H](C)/C=C/C=C3\CO[C@@H]4[C@H](O)C(C)=C[C@@H](C(=O)O1)[C@]34O)O2`, the affinity in assay [5], expressed as Ki, was 2.4 nM. Moreover, the results for the ED90 (with Tetranychus urticae [6]; in assay [7]) were 1.25 p.p.m and 0.5 mg/kg, respectively.

`CC[C@H](C)[C@H]1O[C@]2(CC[C@@H]1C)C[C@@H]1C[C@@H](C/C=C(\C)C(=O)[C@@H](C)/C=C/C=C3\CO[C@@H]4[C@H](O)C(C)=C[C@@H](C(=O)O1)[C@]34O)O2` came in with a Ki in assay [5] of 0.6 nM. Also, the figures for the ED90 (with Tetranychus urticae [6]; in assay [7]; with Spodoptera eridania [8]) were 6.25 p.p.m, 0.5 mg/kg and greater than 0.5 p.p.m, respectively.

Consider `CC[C@H](C)[C@H]1O[C@]2(CC[C@@H]1C)C[C@@H]1C[C@@H](C/C=C(\C)[C@H](OCOCCOC)[C@@H](C)/C=C/C=C3\CO[C@@H]4[C@H](O)C(C)=C[C@@H](C(=O)O1)[C@]34O)O2`, for which, in assay [5], the Ki amounted to 2.9 nM. For the same compound, the ED90 is 0.01 p.p.m with Tetranychus urticae [6], less than 0.1 mg/kg in assay [7] and greater than 0.25 p.p.m in the assay on Spodoptera eridania [8].

As for `CC[C@H](C)[C@H]1O[C@]2(CC[C@@H]1C)C[C@@H]1C[C@@H](CC(N3CCOCC3)/C(C)=C\[C@@H](C)/C=C/C=C3\CO[C@@H]4[C@H](O)C(C)=C[C@@H](C(=O)O1)[C@]34O)O2` (some centres not stated), the ED90 in assay [1] was greater than 2.5 mg/kg; in the assay with Tetranychus urticae [4] it was 6.25 p.p.m. The compound further yielded a Ki in assay [5] greater than 100 nM.

In turn, `CC[C@H](C)[C@H]1O[C@]2(CC[C@@H]1C)C[C@@H]1C[C@@H](C/C=C(\C)[C@@H](OCOCCOC)[C@@H](C)/C=C/C=C3\CO[C@@H]4[C@H](O)C(C)=C[C@@H](C(=O)O1)[C@]34O)O2` displayed a Ki in assay [5] of 2.7 nM. Moreover, the ED90 is 0.05 p.p.m in the assay on Tetranychus urticae [6], greater than 0.1 mg/kg in assay [7] and less than 1 p.p.m in the assay on Spodoptera eridania [8].

Regarding IVERMECTIN [listing 1 of 2 here], the Ki in assay [2] was 0.3 nM.

As for `CC[C@H](C)[C@H]1O[C@]2(CC[C@@H]1C)C[C@@H]1C[C@@H](CC(N(C)C(C)=O)/C(C)=C\[C@@H](C)/C=C/C=C3\CO[C@@H]4[C@H](O)C(C)=C[C@@H](C(=O)O1)[C@]34O)O2` (some centres not stated), the ED90 in [1] was greater than 2.5 mg/kg; in the assay on Tetranychus urticae [4] it was greater than 6.25 p.p.m. This compound also displayed a Ki in assay [2] greater than 100 nM.

Consider `CC[C@H](C)[C@H]1O[C@]2(CC[C@@H]1C)C[C@@H]1C[C@@H](C/C=C(\C)[C@@H](OC)[C@@H](C)/C=C/C=C3\CO[C@@H]4[C@H](O)C(C)=C[C@@H](C(=O)O1)[C@]34O)O2`, for which the figures for the ED90 (in assay [1]; with Tetranychus urticae [4]) were 0.5 mg/kg and 1 p.p.m, respectively. The compound further came in with a Ki in assay [5] of 0.6 nM.

Consider `CC[C@H](C)[C@H]1O[C@]2(CC[C@@H]1C)C[C@@H]1C[C@@H](C/C=C(\C)[C@H](O)[C@@H](C)/C=C/C=C3\CO[C@@H]4[C@H](O)C(C)=C[C@@H](C(=O)O1)[C@]34O)O2`, for which the results for the ED90 (in [1]; in the assay with Spodoptera eridania [3]; in the assay on Tetranychus urticae [4]) were less than 0.5 mg/kg, greater than 8 p.p.m and 0.05 p.p.m, respectively. This compound returned an inhibition constant Ki in assay [5] of 2 nM.

As for `CC[C@H](C)[C@H]1O[C@]2(C=C[C@@H]1C)C[C@@H]1C[C@@H](C/C=C(\C)[C@@H](O[C@H]3C[C@H](OC)[C@@H](O[C@H]4C[C@H](OC)[C@@H](O)[C@H](C)O4)[C@H](C)O3)[C@@H](C)/C=C/C=C3\CO[C@@H]4[C@H](O)C(C)=C[C@@H](C(=O)O1)[C@]34O)O2` [ABAMECTIN COMPONENT B1A], the ED90 in assay [1] came out at 0.03 mg/kg; in the assay on Spodoptera eridania [3], 8 p.p.m; in the assay on Tetranychus urticae [4], 0.05 p.p.m. In assay [2], this compound had a Ki of 0.1 nM.

`CC[C@H](C)[C@H]1O[C@]2(CC[C@@H]1C)C[C@@H]1C[C@@H](C/C=C(\C)[C@@H](Cl)[C@@H](C)/C=C/C=C3\CO[C@@H]4[C@H](O)C(C)=C[C@@H](C(=O)O1)[C@]34O)O2`: the ED90 in the assay with Tetranychus urticae [6] is greater than 0.1 p.p.m; in [7] it was less than 0.1 mg/kg; in the assay on Spodoptera eridania [8] it was less than 1 p.p.m.

In the case of `CC[C@H](C)[C@H]1O[C@]2(CC[C@@H]1C)C[C@@H]1C[C@@H](C/C=C(\C)[C@@H](F)[C@@H](C)/C=C/C=C3\CO[C@@H]4[C@H](O)C(C)=C[C@@H](C(=O)O1)[C@]34O)O2`, the ED90 in assay [1] was less than 0.1 mg/kg; with Spodoptera eridania [3], greater than 0.5 p.p.m; in the assay on Tetranychus urticae [4], 0.05 p.p.m. For the same compound, in assay [5], the Ki came out at 0.2 nM.

Take `CC[C@H](C)[C@H]1O[C@]2(CC[C@@H]1C)C[C@@H]1C[C@@H](C/C=C(\C)[C@@H](O)[C@@H](C)/C=C/C=C3\CO[C@@H]4[C@H](O)C(C)=C[C@@H](C(=O)O1)[C@]34O)O2` [IVM AGLYCONE]: the Ki in assay [5] stood at 6.4 nM. The ED90 is on record as greater than 6.25 p.p.m in the assay with Spodoptera eridania [3] and 0.5 p.p.m with Tetranychus urticae [4].

For the compound IVERMECTIN [listing 2 of 2 here], the ED90 in assay [9] came to 0.05 mg/kg; with Spodoptera eridania [3], 8 p.p.m; with Tetranychus urticae [4], 0.05 p.p.m.

As for `CC[C@H](C)[C@H]1O[C@]2(CC[C@@H]1C)C[C@@H]1C[C@@H](C/C=C(C)/C=C(C)\C=C\C=C3/CO[C@@H]4[C@H](O)C(C)=C[C@@H](C(=O)O1)[C@]34O)O2`, the ED90 in [1] is greater than 2.5 mg/kg; with Spodoptera eridania [3], greater than 1 p.p.m; in the assay with Tetranychus urticae [4], greater than 6.25 p.p.m. The compound further yielded a Ki in assay [5] of 0.8 nM.

Consider `CC[C@H](C)[C@H]1O[C@]2(CC[C@@H]1C)C[C@@H]1C[C@@H](C/C=C(\C)[C@H](F)[C@@H](C)/C=C/C=C3\CO[C@@H]4[C@H](O)C(C)=C[C@@H](C(=O)O1)[C@]34O)O2`, for which the ED90 in assay [1] is less than 0.1 mg/kg; in the assay with Spodoptera eridania [3] it was 0.5 p.p.m; in the assay with Tetranychus urticae [4] it was 0.01 p.p.m. Also, affinity in assay [5] was put at a Ki of 0.3 nM.

Turning to `CC[C@H](C)[C@H]1O[C@]2(CC[C@@H]1C)C[C@@H]1C[C@@H](C/C=C(\C)C[C@@H](C)/C=C/C=C3\CO[C@@H]4[C@H](O)C(C)=C[C@@H](C(=O)O1)[C@]34O)O2`, the ED90 in [1] is 0.06 mg/kg; with Spodoptera eridania [3] it was 0.5 p.p.m; in the assay on Tetranychus urticae [4], 0.05 p.p.m. The compound further registered a Ki in assay [5] of 0.9 nM.

For the compound `CC[C@H](C)[C@H]1O[C@]2(CC[C@@H]1C)C[C@@H]1C[C@@H](C/C=C(\C)[C@H](Cl)[C@@H](C)/C=C/C=C3\CO[C@@H]4[C@H](O)C(C)=C[C@@H](C(=O)O1)[C@]34O)O2`, in assay [5], the affinity, expressed as Ki, was 1 nM. Besides, the results for the ED90 (in the assay with Tetranychus urticae [6]; in assay [7]; with Spodoptera eridania [8]) were 0.25 p.p.m, 0.1 mg/kg and 0.5 p.p.m, respectively.

`CC[C@H](C)[C@H]1O[C@]2(CC[C@@H]1C)C[C@@H]1C[C@@H](CC(O)/C(C)=C\[C@@H](C)/C=C/C=C3\CO[C@@H]4[C@H](O)C(C)=C[C@@H](C(=O)O1)[C@]34O)O2` (some centres not stated) yielded a Ki in [2] greater than 100 nM. This compound showed an ED90 with Tetranychus urticae [4] greater than 6.25 p.p.m.

As to `CC[C@H](C)[C@H]1O[C@]2(CC[C@@H]1C)C[C@@H]1C[C@@H](C/C=C(\C)[C@@H](N)[C@@H](C)/C=C/C=C3\CO[C@@H]4[C@H](O)C(C)=C[C@@H](C(=O)O1)[C@]34O)O2`, the ED90 in assay [1] is 0.5 mg/kg; with Spodoptera eridania [3], greater than 1 p.p.m; with Tetranychus urticae [4], greater than 0.1 p.p.m. For the same compound, the Ki in [5] is greater than 100 nM.
